From ChEMBL document CHEMBL4118021, “Studies of TAK1-centered polypharmacology with novel covalent TAK1 inhibitors” (Bioorg Med Chem, 2017)

Columns and labels:
[1] = molecular target: Cyclin-dependent kinase 11B (Homo sapiens) (UniProt P21127); assay: Inhibition of PITSLRE in human SKCO1 cells at 1 uM after 4 hrs using biotin labeled DLKTSNLLLSHAGILK probe by mass-spectrometric analysis relative to control; assay type: cell-based
How it was run: (§1)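 Live SK-CO-1 cells exposed to compound at 1 μM or DMSO for 4 h (KiNativ). Lysates then labeled with lysine-reactive ATP/ADP-biotin probe, and probe-labeled kinase peptides quantified by mass spectrometry. Percent inhibition of probe-dependent recovery calculated relative to DMSO-treated cells.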

[2] = molecular target: Bone morphogenetic protein receptor type-1A (Homo sapiens) (UniProt P36894); assay: Inhibition of BMPR1A in human SKCO1 cells at 1 uM after 4 hrs using biotin labeled SKNILIK probe by mass-spectrometric analysis relative to control; assay type: cell-based
Sequence of Bone morphogenetic protein receptor type-1A (Homo sapiens) (P36894 whole entry): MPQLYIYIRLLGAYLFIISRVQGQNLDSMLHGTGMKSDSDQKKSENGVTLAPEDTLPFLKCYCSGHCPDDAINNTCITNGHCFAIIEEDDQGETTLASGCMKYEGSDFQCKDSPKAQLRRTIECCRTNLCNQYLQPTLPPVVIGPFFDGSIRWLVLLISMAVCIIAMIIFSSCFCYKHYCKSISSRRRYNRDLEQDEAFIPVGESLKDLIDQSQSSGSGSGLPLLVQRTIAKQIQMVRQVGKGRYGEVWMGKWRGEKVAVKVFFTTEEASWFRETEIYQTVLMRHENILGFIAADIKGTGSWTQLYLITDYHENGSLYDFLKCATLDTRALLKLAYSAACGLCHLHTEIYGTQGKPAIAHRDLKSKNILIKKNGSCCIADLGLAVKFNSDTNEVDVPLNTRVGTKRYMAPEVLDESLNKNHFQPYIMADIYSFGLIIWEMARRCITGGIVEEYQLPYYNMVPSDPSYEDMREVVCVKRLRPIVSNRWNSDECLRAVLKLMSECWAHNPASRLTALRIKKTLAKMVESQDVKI

[3] = molecular target: Mitogen-activated protein kinase kinase kinase 20 (Homo sapiens) (UniProt Q9NYL2); assay: Inhibition of ZAK in human SKCO1 cells at 1 uM after 4 hrs using biotin labeled WISQDKEVAVKK probe by mass-spectrometric analysis relative to control; assay type: cell-based; how it was run: as §1
[4] = molecular target: Glycogen synthase kinase-3 alpha (Homo sapiens) (UniProt P49840); assay: Inhibition of GSK3A in human SKCO1 cells at 1 uM after 4 hrs using biotin labeled DIKPQNLLVDPDTAVLK probe by mass-spectrometric analysis relative to control; assay type: cell-based
[5] = molecular target: T1, Dual specificity mitogen-activated protein kinase kinase 7 (Homo sapiens) (UniProt O14733); assay: Inhibition of MAP2K7 in human SKCO1 cells at 1 uM after 4 hrs using biotin labeled DVKPSNILLDER probe by mass-spectrometric analysis relative to control; assay type: cell-based
T1 sequence (whole entry): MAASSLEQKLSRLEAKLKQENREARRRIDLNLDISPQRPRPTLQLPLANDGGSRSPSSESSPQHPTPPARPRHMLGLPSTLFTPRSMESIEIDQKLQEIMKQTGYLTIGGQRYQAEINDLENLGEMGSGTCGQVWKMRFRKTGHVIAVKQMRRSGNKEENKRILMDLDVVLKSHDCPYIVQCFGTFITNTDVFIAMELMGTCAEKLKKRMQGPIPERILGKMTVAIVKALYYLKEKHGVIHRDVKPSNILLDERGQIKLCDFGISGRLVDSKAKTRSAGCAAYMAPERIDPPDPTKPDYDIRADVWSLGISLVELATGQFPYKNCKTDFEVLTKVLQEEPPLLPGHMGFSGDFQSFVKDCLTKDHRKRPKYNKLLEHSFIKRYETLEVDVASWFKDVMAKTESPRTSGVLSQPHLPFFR

[6] = molecular target: 5'-AMP-activated protein kinase catalytic subunit alpha-2 (Homo sapiens) (UniProt P54646); assay: Inhibition of AMPKa2 in human SKCO1 cells at 1 uM after 4 hrs using biotin labeled DLKPENVLLDAHMNAK probe by mass-spectrometric analysis relative to control; assay type: cell-based
How it was run: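 Live SK-CO-1 cells were treated 4 h with compound at 1 μM or DMSO, then lysed. Lysates were labeled with a lysine-reactive ATP/ADP-biotin probe and analysed by mass spectrometry. Percent inhibition is the loss of probe-dependent recovery of the kinase peptide relative to DMSO.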

[7] = molecular target: Mitogen-activated protein kinase kinase kinase kinase 4 (Homo sapiens) (UniProt O95819); assay: Inhibition of ZC1/HGK in human SKCO1 cells at 1 uM after 4 hrs using biotin labeled DIKGQNVLLTENAEVK probe by mass-spectrometric analysis relative to control; assay type: cell-based; conditions: pooled result: one value given for 3 cell lines, strains, targets or settings; how it was run: as §1
Sequence of Mitogen-activated protein kinase kinase kinase kinase 4 (Homo sapiens) (O95819 2-1239 limits assumed): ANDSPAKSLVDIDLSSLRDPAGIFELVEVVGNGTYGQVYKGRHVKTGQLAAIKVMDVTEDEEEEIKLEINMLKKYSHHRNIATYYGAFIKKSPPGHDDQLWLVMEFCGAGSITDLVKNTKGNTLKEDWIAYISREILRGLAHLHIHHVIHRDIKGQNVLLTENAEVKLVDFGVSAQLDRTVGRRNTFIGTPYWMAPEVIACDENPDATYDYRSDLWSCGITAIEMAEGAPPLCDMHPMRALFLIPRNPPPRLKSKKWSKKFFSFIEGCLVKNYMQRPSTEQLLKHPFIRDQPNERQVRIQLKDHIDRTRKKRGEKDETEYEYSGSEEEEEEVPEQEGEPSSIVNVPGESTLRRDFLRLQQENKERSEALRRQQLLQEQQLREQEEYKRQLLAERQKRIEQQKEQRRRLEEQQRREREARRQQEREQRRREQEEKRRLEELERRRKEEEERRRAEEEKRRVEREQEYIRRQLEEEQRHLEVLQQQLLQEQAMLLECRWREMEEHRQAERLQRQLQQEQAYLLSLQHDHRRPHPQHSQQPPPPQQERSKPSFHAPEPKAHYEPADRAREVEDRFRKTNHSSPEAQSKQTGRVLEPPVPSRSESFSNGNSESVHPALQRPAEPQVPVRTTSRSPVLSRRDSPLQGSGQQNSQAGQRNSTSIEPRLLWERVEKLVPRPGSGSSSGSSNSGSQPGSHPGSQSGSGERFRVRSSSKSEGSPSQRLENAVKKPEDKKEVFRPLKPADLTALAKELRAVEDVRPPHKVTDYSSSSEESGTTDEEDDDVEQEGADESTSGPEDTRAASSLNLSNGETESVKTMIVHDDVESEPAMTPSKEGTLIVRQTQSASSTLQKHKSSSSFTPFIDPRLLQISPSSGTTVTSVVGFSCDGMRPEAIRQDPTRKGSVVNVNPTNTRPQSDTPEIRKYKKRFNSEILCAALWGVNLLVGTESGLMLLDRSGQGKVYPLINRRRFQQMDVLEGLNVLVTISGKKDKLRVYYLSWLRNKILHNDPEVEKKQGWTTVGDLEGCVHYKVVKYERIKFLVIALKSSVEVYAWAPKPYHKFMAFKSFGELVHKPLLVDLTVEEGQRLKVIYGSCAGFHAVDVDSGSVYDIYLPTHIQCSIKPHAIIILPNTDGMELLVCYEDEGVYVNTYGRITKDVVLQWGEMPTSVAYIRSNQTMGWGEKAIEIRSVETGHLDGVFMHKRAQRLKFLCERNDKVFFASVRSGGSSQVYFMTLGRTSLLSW

[8] = molecular target: eIF-2-alpha kinase GCN2 (Homo sapiens) (UniProt Q9P2K8); assay: Inhibition of GCN2 domain2 in human SKCO1 cells at 1 uM after 4 hrs using biotin labeled DLKPVNIFLDSDDHVK probe by mass-spectrometric analysis relative to control; assay type: cell-based
[9] = molecular target: Aurora kinase A (Homo sapiens) (UniProt O14965); assay: Inhibition of AurA in human SKCO1 cells at 1 uM after 4 hrs using biotin labeled GKFGNVYLAR probe by mass-spectrometric analysis relative to control; conditions: pooled result: one value given for 3 cell lines, strains, targets or settings
Sequence of Aurora kinase A (Homo sapiens) (O14965 whole entry, looked up): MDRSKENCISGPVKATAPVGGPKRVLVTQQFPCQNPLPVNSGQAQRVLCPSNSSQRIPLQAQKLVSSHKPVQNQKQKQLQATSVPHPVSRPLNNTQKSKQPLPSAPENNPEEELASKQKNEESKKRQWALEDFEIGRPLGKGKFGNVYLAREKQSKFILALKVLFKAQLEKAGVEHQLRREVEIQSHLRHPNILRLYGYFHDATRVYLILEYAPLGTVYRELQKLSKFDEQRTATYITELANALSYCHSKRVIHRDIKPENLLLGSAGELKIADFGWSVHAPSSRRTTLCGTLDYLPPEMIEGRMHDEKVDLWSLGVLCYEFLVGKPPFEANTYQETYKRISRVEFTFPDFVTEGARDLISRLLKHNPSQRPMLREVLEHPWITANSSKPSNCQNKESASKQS

[10] = molecular target: Epidermal growth factor receptor (Homo sapiens) (UniProt P00533); assay: Inhibition of EGFR in human SKCO1 cells at 1 uM after 4 hrs using biotin labeled IPVAIKELR probe by mass-spectrometric analysis relative to control; assay type: cell-based
Sequence of Epidermal growth factor receptor (Homo sapiens) (P00533 whole entry): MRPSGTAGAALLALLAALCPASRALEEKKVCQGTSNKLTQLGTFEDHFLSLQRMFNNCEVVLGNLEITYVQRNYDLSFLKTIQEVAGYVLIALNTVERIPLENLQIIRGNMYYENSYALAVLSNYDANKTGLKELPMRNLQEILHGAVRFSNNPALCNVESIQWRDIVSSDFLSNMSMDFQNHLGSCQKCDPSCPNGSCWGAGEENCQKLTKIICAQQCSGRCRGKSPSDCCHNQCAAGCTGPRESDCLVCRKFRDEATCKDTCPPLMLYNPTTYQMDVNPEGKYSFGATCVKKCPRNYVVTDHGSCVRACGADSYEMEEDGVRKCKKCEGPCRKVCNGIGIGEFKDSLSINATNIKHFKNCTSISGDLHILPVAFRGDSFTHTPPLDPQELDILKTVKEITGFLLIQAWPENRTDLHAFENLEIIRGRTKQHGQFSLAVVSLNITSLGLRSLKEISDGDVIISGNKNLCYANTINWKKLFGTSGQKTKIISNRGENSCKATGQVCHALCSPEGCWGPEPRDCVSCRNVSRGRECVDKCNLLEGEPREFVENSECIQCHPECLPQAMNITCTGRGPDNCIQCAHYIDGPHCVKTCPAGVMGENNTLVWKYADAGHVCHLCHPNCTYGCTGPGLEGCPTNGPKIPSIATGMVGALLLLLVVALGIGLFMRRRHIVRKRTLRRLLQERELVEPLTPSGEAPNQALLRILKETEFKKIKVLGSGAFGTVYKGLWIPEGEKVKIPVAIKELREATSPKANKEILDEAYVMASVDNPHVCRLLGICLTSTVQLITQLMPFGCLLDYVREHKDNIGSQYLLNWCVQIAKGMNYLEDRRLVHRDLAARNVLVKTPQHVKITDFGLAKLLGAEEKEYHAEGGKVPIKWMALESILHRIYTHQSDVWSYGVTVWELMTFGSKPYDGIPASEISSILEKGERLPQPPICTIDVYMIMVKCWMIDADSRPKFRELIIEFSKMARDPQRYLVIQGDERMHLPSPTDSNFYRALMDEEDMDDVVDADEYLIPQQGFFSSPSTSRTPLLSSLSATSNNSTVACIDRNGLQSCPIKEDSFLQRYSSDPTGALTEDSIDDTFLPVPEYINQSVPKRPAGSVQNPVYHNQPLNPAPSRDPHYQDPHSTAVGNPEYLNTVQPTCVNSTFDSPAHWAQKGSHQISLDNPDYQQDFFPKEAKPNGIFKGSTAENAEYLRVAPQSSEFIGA

[11] = molecular target: Serine/threonine-protein kinase MARK2 (Homo sapiens) (UniProt Q7KZI7); assay: Inhibition of MARK2 in human SKCO1 cells at 1 uM after 4 hrs using biotin labeled EVAVKIIDKTQLNSSSLQK probe by mass-spectrometric analysis relative to control; assay type: cell-based
Sequence of Serine/threonine-protein kinase MARK2 (Homo sapiens) (Q7KZI7 whole entry): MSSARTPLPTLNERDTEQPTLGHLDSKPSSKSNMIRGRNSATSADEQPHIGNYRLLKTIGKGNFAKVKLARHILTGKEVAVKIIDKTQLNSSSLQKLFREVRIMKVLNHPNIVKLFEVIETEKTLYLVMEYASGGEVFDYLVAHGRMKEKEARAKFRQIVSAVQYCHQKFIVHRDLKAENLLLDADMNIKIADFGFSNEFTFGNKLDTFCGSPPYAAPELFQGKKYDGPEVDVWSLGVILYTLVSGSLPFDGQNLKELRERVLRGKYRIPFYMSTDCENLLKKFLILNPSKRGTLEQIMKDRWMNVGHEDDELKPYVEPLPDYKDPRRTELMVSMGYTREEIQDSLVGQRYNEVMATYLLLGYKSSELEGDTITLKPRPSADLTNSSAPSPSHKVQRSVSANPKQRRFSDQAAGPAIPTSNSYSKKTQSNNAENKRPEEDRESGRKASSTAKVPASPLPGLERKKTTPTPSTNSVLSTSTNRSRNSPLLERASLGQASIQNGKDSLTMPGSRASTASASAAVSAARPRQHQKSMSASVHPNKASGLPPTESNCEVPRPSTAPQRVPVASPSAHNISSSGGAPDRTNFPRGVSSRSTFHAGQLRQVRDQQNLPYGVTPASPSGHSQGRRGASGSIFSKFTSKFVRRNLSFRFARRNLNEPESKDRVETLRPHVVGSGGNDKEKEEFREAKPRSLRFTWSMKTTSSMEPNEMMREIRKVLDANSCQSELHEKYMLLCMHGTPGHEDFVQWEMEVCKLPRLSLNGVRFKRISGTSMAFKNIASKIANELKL

[12] = molecular target: Tyrosine-protein kinase Yes (Homo sapiens) (UniProt P07947); assay: Inhibition of YES in human SKCO1 cells at 1 uM after 4 hrs using biotin labeled QGAKFPIKWTAPEAALYGR probe by mass-spectrometric analysis relative to control; assay type: cell-based
Sequence of Tyrosine-protein kinase Yes (Homo sapiens) (P07947 2-543 limits assumed): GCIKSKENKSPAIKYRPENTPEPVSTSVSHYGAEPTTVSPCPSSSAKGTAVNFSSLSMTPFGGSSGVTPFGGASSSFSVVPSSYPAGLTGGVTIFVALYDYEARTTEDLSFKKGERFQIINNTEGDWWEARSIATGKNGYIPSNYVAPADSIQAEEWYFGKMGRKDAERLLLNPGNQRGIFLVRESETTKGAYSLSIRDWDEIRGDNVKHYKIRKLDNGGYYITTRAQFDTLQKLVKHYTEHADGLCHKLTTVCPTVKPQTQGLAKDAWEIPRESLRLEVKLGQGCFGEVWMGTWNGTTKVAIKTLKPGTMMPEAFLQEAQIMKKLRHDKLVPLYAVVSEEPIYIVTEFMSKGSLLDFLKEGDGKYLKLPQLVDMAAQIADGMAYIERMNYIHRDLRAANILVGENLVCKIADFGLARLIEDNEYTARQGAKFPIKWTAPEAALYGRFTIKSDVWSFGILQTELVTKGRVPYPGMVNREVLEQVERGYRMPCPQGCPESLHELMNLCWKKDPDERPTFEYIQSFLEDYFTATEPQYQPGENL

[13] = molecular target: T2, EKC/KEOPS complex subunit TP53RK (Homo sapiens) (UniProt Q96S44); assay: Inhibition of PRPK in human SKCO1 cells at 1 uM after 4 hrs using biotin labeled FLSGLELVKQGAEAR probe by mass-spectrometric analysis relative to control; assay type: cell-based; how it was run: as §1
T2 sequence (whole entry): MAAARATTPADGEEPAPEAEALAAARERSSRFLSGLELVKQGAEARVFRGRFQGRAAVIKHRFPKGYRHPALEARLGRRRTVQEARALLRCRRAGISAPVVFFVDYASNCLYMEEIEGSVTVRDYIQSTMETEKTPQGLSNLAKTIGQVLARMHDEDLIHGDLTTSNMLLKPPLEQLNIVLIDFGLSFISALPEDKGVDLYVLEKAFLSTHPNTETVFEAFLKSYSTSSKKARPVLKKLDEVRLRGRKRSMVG

| Structure (SMILES) | inhibition [1] | inhibition [2] | inhibition [3] | inhibition [4] | inhibition [5] | inhibition [6] | inhibition [7] | inhibition [8] | inhibition [9] | inhibition [10] | inhibition [11] | inhibition [12] | inhibition [13] |
| --- | --- | --- | --- | --- | --- | --- | --- | --- | --- | --- | --- | --- | --- |
| COc1cc(O)c2c(c1)/C=C/C[C@H](O)[C@H](O)C(=O)/C=C\C[C@H](C)OC2=O | -1.4% | 73.1% | 87.5% | 4.3% | 18.6% | 33.6% | 15.1% | -6.1% | 55.7% | 6.2% | -8.1% | 8.5% | 46.7% |
| C=CC(=O)Nc1ccccc1Nc1nc(Nc2ccc(N3CCN(C)CC3)cc2)ncc1Cl | -5.5% | 28% | 26% | -2.8% | 13.7% | 76% | 6.8% | 14.6% | 95.1% | 46.2% | 2.5% | 50.5% | 42.1% |
| C=CC(=O)Nc1ccccc1Oc1nc(Nc2cnn(CCOC)c2)ncc1Cl | -0.8% | 19.9% | -9.2% | 15.2% | 12.3% | 0.2% | 20.9% | 1.2% | 57.9% | 17.1% | 6.3% | -0.9% | 46.6% |
